Compound activity deposited in PubChem by Sanford-Burnham Center for Chemical Genomics.
This is a sample that favours compounds with a hit; in the whole collection about 1.4% have one here.
SKN-1 inh = C. elegans SKN-1 inhibition; AID 624304; actives 0.49% (n = 360,000); inhibition, % at 21.8 µM; C. elegans VP596 Pgst-4::GFP/RFP ratio, acrylamide-induced, 24 h;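 active = interference check ratio from 0.5 to 1.5 plus GFP to RFP signal ratio inhibition reaching or exceeding a fixed threshold, cut at about 30% in these data, passing the limit was not always enough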
iPSC survival up = enhancers of human iPSC single-cell survival | hiPSC single-cell survival, ATPlite luminescence; 100% = ROCK inhibitor wells, 0% = DMSO | survival enhancement, % at 20 µM | actives 0.044% (n = 360,000) | AID 602274; in the data active = survival enhancement above about 18%;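 also: cells exposed to compounds for 16 hours before the ATP read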
MT1-MMP act inh = MT1-MMP (human) activation inhibition | P50281 | HT1080 RFP-PRO-GFP cells, GFP/RFP ratio fluorescence, overnight; percent of plate control window, DMSO zero | GFP/RFP ratio change, % at 20 µM | actives 0.061% (n = 360,000) | AID 651647;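 active = GFP/RFP ratio change of at least 30% with cell ATP level not reduced by more than half and red fluorescence within 50% of control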
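Assay system – RFP-PRO-GFP reporter HT1080 cells · Compound dosing – single dose of 20 µM compound, 1% DMSO final · Incubation – overnight compound exposure at 37 °C · Measure – GFP/RFP fluorescence ratio · Benchmarks – DMSO wells and RFP-L50D-GFP cells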
NRP1-CendR mod = alters CendR peptide binding to human NRP-1. O14786. FAM-RPARPAR peptide binding to NRP-1, fluorescence polarization. inhibition, % at 25 µM. actives 0.85% (n = 360,000);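 active = inhibition or corrected inhibition above about 18%, plus a signal ratio from 0.5 to 1.5, limit read from the data, passing the limit was not always enough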
A number is an active result; - = inactive.

SMILES	SKN-1 inh	iPSC survival up	MT1-MMP act inh	NRP1-CendR mod
COC(=O)[C@@H]1C[C@@]2(O)[C@H](O)[C@H](O)[C@H](O)C[C@H]2N1CC1CC1	-	-	-	-
Cc1ccc2nc(Cl)c3nnnn3c2c1	-	30	-	-
Cc1cccc(/C(N)=N/OC(=O)C23CC4CC(CC(C4)C2)C3)c1	-	-	-	-
Cc1ccc(N=C2NC(=O)/C(=C/c3cccnc3)S2)c(C)c1	-	-	-	-
C=CCOc1ccc(C2C(C#N)=C(N)N(Nc3ccccc3)C3=C2C(=O)CC(C)(C)C3)cc1OC (stereo not drawn)	-	-	-	-
O=C(Nc1ccc(F)cc1)c1cc(S(=O)(=O)Nc2ccc(F)cc2)cs1	-	-	-	26
CCC(=O)N1CCc2cc(S(=O)(=O)NC(C(=O)NC(C)c3ccccc3)C(C)C)ccc21 (stereo not drawn)	-	-	-	-
CN(c1cccc(Cl)c1)S(=O)(=O)c1cccc(C(=O)NCc2ccncc2)c1	-	-	-	24.0
Cc1nn(-c2ccc(N3CCCCC3)nn2)c(C)c1CCC(=O)Nc1ccc(F)cc1	-	-	-	-
CC(=O)Nc1ccc(SC[C@H](Cc2ccccc2)N2CCN(CCc3ccccc3)CCC2=O)cc1	-	-	-	25
CCC(=O)Nc1nc(C)c(Oc2ccccc2)c(=O)[nH]1	-	-	-	23.9
CC(C)CCOP(=O)(c1ccc(N(C)C)cc1)C(Nc1ccccc1)c1ccc(N(C)C)cc1 (stereo not drawn)	-	-	-	-
CN1CCN(S(=O)(=O)c2ccc(NC(=O)Nc3cccc(Cl)c3)cc2)CC1	-	-	-	27
c1ccc2c(Nc3nc4c(s3)CCCC4)cccc2c1	45.4	-	-	-
O=C1C2C3CCC(O3)C2C(=O)N1c1nccs1 (stereo not drawn)	-	-	-	-
CC1=CC(C)(C)NC(=S)N1c1ccc(N(C)C)cc1	-	-	-	24.2
COc1ccc(C2Nc3ccccc3C(=O)N2Cc2ccco2)cc1COc1ccc(F)cc1 (stereo not drawn)	43	-	-	-
Cc1c(CCOC(=O)C23CC4(C)CC(C)(CC(C)(C4)C2)C3)sc[n+]1CC(=O)c1ccccc1	38.4	-	-	-
COC(=O)/C=C/c1cnc2ccccc2c1	-	-	-	-
CC(C)n1nc(C(=O)Nc2cccc(S(=O)(=O)N3CCCCC3)c2)c2ccccc2c1=O	-	-	-	-
CC(=O)NC(CC(=O)Nc1cccc(S(=O)(=O)N2CCOCC2)c1)c1ccccc1 (stereo not drawn)	-	-	-	24
CC(=O)Nc1ccc(SC[C@H](Cc2ccccc2)N2CC[C@@H](C(C)(C)C)CCC2=O)cc1	-	-	-	28
Clc1ccc(SCc2cc(-c3ccccc3)on2)cc1	49.5	-	-	-
COC(=O)CCCC1=CC2=CC(=O)C(C)(OC(=O)CCc3ccccc3)C(=O)C2=CO1 (stereo not drawn)	33	-	-	-
C=CCN1C(=O)/C(=C2/Sc3ccccc3N2CCCS(=O)(=O)O)SC1=S	-	-	-	-
SMILES	SKN-1 inh	iPSC survival up	MT1-MMP act inh	NRP1-CendR mod
CC(C)NC(=O)COc1coc(CN2CCN(c3ccccc3)CC2)cc1=O	-	-	-	23
CCOCCCNC(=S)NC1CC2CCC(C1)N2Cc1ccccc1 (stereo not drawn)	-	-	-	-
c1ccc(-c2ccc(-c3nc(-c4ccncc4)no3)cc2)cc1	-	-	-	-
CCCc1cc(=O)n2[nH]c(C)nc2n1	-	-	-	-
COc1ccc(N=Nc2ccc3ccccc3c2)c(O)c1	33	-	-	-
COc1cc(C(=O)Nc2cc(S(=O)(=O)N3CCOCC3)ccc2N2CCOCC2)ccc1OC(F)F	-	-	-	-
COC(=O)C1(C(F)(F)F)N=C(C(F)(F)F)Nc2ccc(Cl)cc21 (stereo not drawn)	-	-	-	-
Cc1ccc(C(=O)OCC(=O)Nc2ccc(N(C)C)cc2)cc1NC(=O)c1ccco1	-	-	-	-
NC(=O)C1CCN(C(=O)CC2(CC(=O)O)CCCCC2)CC1	-	-	-	26.8
CCOc1ccc(-n2c(C)nc3cc(C(=O)NCc4ccco4)ccc32)cc1	-	-	-	-
NS(=O)(=O)c1ccc(CCNC(=O)c2cnccn2)cc1	-	-	-	-
Cc1c(C(=O)OCC[N+]2(C)CCCCC2)oc2ccccc12	-	-	-	47.8
Clc1ccc(-c2nnsc2SCc2ccccc2)cc1	36	-	-	-
CCCCNC(=O)c1c(CSc2ccc(Cl)cc2)noc1C(=O)NCCC	-	-	-	31
Clc1ccc(-c2cc(CSc3cccc(Cl)c3)on2)cc1	60.2	-	-	-
N/C(=N\OC(=O)c1ccc(Cl)cc1Cl)c1ccccc1	56	-	-	-
Cc1ccc(CNC(=O)C2CCC(=O)N(C3CC3)C2)cc1 (stereo not drawn)	-	-	-	28
CC1=Nc2ccc(C)cc2/C1=C/c1c(N)n2nc(CC(=O)N3CCOCC3)sc2nc1=O	37.5	-	-	-
Cc1[nH][nH]c(=O)c1N=Nc1ccccc1Cl	-	-	-	-
NCCSSCCN	-	-	-	-
C[C@@H]1CN([C@H](C)CO)C(=O)CCCn2cc(nn2)CO[C@H]1CN(C)C(=O)Nc1ccc(F)cc1	-	-	-	-
COCc1cc(=O)[nH]c(/N=C(\N)Nc2ccc(C)cc2C)n1	-	-	-	27.0
Clc1ccc(Cn2nnc(-c3ccccc3)n2)cc1	53.6	-	-	-
COc1ccc2c(c1)OC[C@H]1[C@H]2N2C(=O)CN(CC3CCCO3)C(=O)[C@@]2(C)[C@H]1c1ccccc1 (stereo partly drawn)	-	-	-	26.5
COCCNC(=S)N(CCc1c(C)[nH]c2ccc(F)cc12)Cc1cccs1	-	-	-	32
SMILES	SKN-1 inh	iPSC survival up	MT1-MMP act inh	NRP1-CendR mod
COc1cc(NC(=O)CSCC(=O)N(C)C2CCCCC2)cc(OC)c1	-	-	-	-
O=C(CCc1ccccc1)NC(=S)Nc1cc(C(F)(F)F)ccc1N1CCOCC1	-	-	-	-
COc1ccc(CN2CCN(Cc3ccco3)CC2)cc1	40	-	-	-
O=C(/C=C/c1ccc(Cl)c(Cl)c1)NCCCn1ccnc1	-	-	-	-
O=[N+]([O-])c1cc(S(=O)(=O)N2CCOCC2)ccc1OCc1cccc(Cl)c1	-	-	-	-
Cc1ccc(S(=O)(=O)N(C)C)cc1NC(=O)COC(=O)c1ccc2c(c1)OCO2	-	-	-	36.7
